For one assay, the system named is HUVEC. Briefly: Cytotoxicity against human HUVEC cells after 48 hrs by MTT assay. The class given is cell-based. In a few lines:
(§1)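 Cells grown in medium with 10% heat-inactivated FBS, 5% CO2, 37 °C. Compounds given in medium with 1% DMSO at 1.25–20 graded concentrations; 1% DMSO medium served as control. MTT (5 mg/mL) added, formazan dissolved in DMSO, absorbance read at 570/630 nm. Survival expressed relative to negative control. IC50 by Bliss method (n=5), at least three independent experiments, mean ± SD.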

A short description of assay [1]: Cytotoxicity against human SMMC-7404 cells after 48 hrs by MTT assay. It is filed as functional, cell-based. Particulars: SMMC-7404, 48 h. The essentials: as §1
(Tetrazolium assays rely on reduction of a dye to a coloured formazan, in cell work by metabolically active cells.)

The subject of another assay is NCI-H460. Description: Cytotoxicity against human NCI-H460 cells after 48 hrs by MTT assay. It is filed as functional, cell-based. As to conditions: NCI-H460, 48 h. In a few lines: as §1
In a further assay the test system is HepG2. Briefly: Cytotoxicity against human HepG2 cells after 48 hrs by MTT assay. The class given is functional, cell-based. As to conditions: HepG2, 48 h. In a few lines: as §1
In a further assay the test system is HeLa. Description: Cytotoxicity against human HeLa cells after 48 hrs by MTT assay. It is filed as functional, cell-based. The essentials:
as §1

A further assay has as its system MGC-803. Description: Cytotoxicity against human MGC803 cells after 48 hrs by MTT assay. It is filed as functional, cell-based. As to conditions: MGC-803, 48 h. In a few lines:
as §1

From ChEMBL document CHEMBL3352325, “Synthesis and biological evaluation of novel aniline-derived asiatic acid derivatives as potential anticancer agents” (Eur J Med Chem, 2014) come the findings set out here.

Usually pIC50 stands for the IC50 on a negative log10 scale, so that one unit is a factor of ten. The low end stands for a high IC50, the high end for a low IC50.

pIC50: −log10 of the molar value.

As for `C[C@H]1[C@H](C)CC[C@]2(C(=O)Nc3cccc(Br)c3)CC[C@]3(C)C(=CC(=O)[C@@H]4[C@@]5(C)C[C@@H](O)[C@H](O)[C@@](C)(CO)[C@@H]5CC[C@]43C)[C@H]12`, the pIC50 in the assay with HUVEC is less than 4.00; in assay [1], 4.65; with NCI-H460, 4.60; in the assay on HepG2, 4.69; in the assay on HeLa, 4.79; in the assay on MGC-803, 4.81.

As for `Cc1ccc(NC(=O)[C@]23CC[C@@H](C)[C@H](C)[C@H]2C2=CC(=O)[C@@H]4[C@@]5(C)C[C@@H](O)[C@H](O)[C@@](C)(CO)[C@@H]5CC[C@@]4(C)[C@]2(C)CC3)cc1Cl`, the pIC50 in the assay on HUVEC is less than 4.00; in assay [1], 4.69; in the assay with NCI-H460, 4.72; in the assay on HepG2 it was 4.73; with HeLa, 4.79; in the assay on MGC-803, 4.70.

On to `C[C@H]1[C@H](C)CC[C@]2(C(=O)O)CC[C@]3(C)C(=CC[C@@H]4[C@@]5(C)C[C@@H](O)[C@H](O)[C@@](C)(CO)[C@@H]5CC[C@]43C)[C@H]12` [ASIATIC ACID], for which the pIC50 is less than 4.00 in the assay with HUVEC; 4.39 in assay [1]; 4.40 with NCI-H460; 4.46 in the assay with HepG2; 4.43 with HeLa; 4.65 in the assay with MGC-803.

With `C[C@H]1[C@H](C)CC[C@]2(C(=O)Nc3cccc(Cl)c3)CC[C@]3(C)C(=CC(=O)[C@@H]4[C@@]5(C)C[C@@H](O)[C@H](O)[C@@](C)(CO)[C@@H]5CC[C@]43C)[C@H]12`, the pIC50 is less than 4.00 in the assay on HUVEC; 4.46 in assay [1]; 4.61 in the assay with NCI-H460; 4.94 with HepG2; 4.85 in the assay with HeLa; 4.71 with MGC-803.

On to `C[C@H]1[C@H](C)CC[C@]2(C(=O)Nc3ccc(F)cc3)CC[C@]3(C)C(=CC(=O)[C@@H]4[C@@]5(C)C[C@@H](O)[C@H](O)[C@@](C)(CO)[C@@H]5CC[C@]43C)[C@H]12`, for which the negative-log IC50 (pIC50) was less than 4.00 with HUVEC; less than 4.00 in assay [1]; 4.50 in the assay with NCI-H460; less than 4.00 in the assay on HepG2; 4.68 in the assay on HeLa; 4.58 in the assay with MGC-803.

For `C[C@H]1[C@H](C)CC[C@]2(C(=O)Nc3ccc(F)c(Cl)c3)CC[C@]3(C)C(=CC(=O)[C@@H]4[C@@]5(C)C[C@@H](O)[C@H](O)[C@@](C)(CO)[C@@H]5CC[C@]43C)[C@H]12`, the pIC50 is less than 4.00 in the assay with HUVEC; 4.72 in assay [1]; 4.62 in the assay on NCI-H460; 4.71 in the assay with HepG2; 4.85 in the assay on HeLa; 4.85 in the assay on MGC-803.

In the case of `C[C@H]1[C@H](C)CC[C@]2(C(=O)Nc3ccc(Br)cc3)CC[C@]3(C)C(=CC(=O)[C@@H]4[C@@]5(C)C[C@@H](O)[C@H](O)[C@@](C)(CO)[C@@H]5CC[C@]43C)[C@H]12`, the pIC50 with HUVEC was less than 4.00; in assay [1] it was less than 4.00; with NCI-H460, 4.51; in the assay on HepG2 it was 4.67; in the assay on HeLa, 4.73; in the assay on MGC-803, 4.69.

Turning to `Cc1cc(Br)ccc1NC(=O)[C@]12CC[C@@H](C)[C@H](C)[C@H]1C1=CC(=O)[C@@H]3[C@@]4(C)C[C@@H](O)[C@H](O)[C@@](C)(CO)[C@@H]4CC[C@@]3(C)[C@]1(C)CC2`, the pIC50 in the assay on HUVEC is less than 4.00; in assay [1] it was 4.77; in the assay on NCI-H460, 4.62; in the assay on HepG2, 4.64; in the assay on HeLa, 4.80; in the assay with MGC-803, 4.83.

In the case of `C[C@H]1[C@H](C)CC[C@]2(C(=O)Nc3cccc4ccccc34)CC[C@]3(C)C(=CC(=O)[C@@H]4[C@@]5(C)C[C@@H](O)[C@H](O)[C@@](C)(CO)[C@@H]5CC[C@]43C)[C@H]12`, the pIC50 is less than 4.00 in the assay on HUVEC; 4.69 in assay [1]; 4.78 in the assay with NCI-H460; 4.67 with HepG2; 4.85 with HeLa; 4.70 in the assay with MGC-803.

In the case of `C[C@H]1[C@H](C)CC[C@]2(C(=O)Nc3ccccc3F)CC[C@]3(C)C(=CC(=O)[C@@H]4[C@@]5(C)C[C@@H](O)[C@H](O)[C@@](C)(CO)[C@@H]5CC[C@]43C)[C@H]12`, the pIC50 in the assay on HUVEC is less than 4.00; in assay [1] it was 4.63; in the assay with NCI-H460, 4.21; in the assay with HepG2, less than 4.00; in the assay with HeLa, 4.49; in the assay with MGC-803 it was 4.70.

Take `O=c1[nH]cc(F)c(=O)[nH]1` [FLUOROURACIL]: the pIC50 in assay [1] is 4.40; with HepG2, 4.52.

Take `Cc1ccc(C)c(NC(=O)[C@]23CC[C@@H](C)[C@H](C)[C@H]2C2=CC(=O)[C@@H]4[C@@]5(C)C[C@@H](O)[C@H](O)[C@@](C)(CO)[C@@H]5CC[C@@]4(C)[C@]2(C)CC3)c1`: the negative logarithm of the IC50 (pIC50) with HUVEC is less than 4.00; in assay [1], 4.80; in the assay with NCI-H460, 4.56; in the assay with HepG2, 4.59; in the assay with HeLa it was 4.80; in the assay with MGC-803, 4.68.

Regarding `C[C@H]1[C@H](C)CC[C@]2(C(=O)Nc3ccccc3)CC[C@]3(C)C(=CC(=O)[C@@H]4[C@@]5(C)C[C@@H](O)[C@H](O)[C@@](C)(CO)[C@@H]5CC[C@]43C)[C@H]12`, the pIC50 in the assay with HUVEC was less than 4.00; in assay [1], less than 4.00; in the assay on NCI-H460, 4.92; in the assay on HepG2, less than 4.00; in the assay with HeLa, 4.57; in the assay with MGC-803, less than 4.00.

Take `COc1cccc(NC(=O)[C@]23CC[C@@H](C)[C@H](C)[C@H]2C2=CC(=O)[C@@H]4[C@@]5(C)C[C@@H](O)[C@H](O)[C@@](C)(CO)[C@@H]5CC[C@@]4(C)[C@]2(C)CC3)c1`: the pIC50 is less than 4.00 in the assay with HUVEC; 4.63 in assay [1]; 4.64 in the assay on NCI-H460; 5.05 with HepG2; 4.75 in the assay with HeLa; 4.61 with MGC-803.

Regarding `C[C@H]1[C@H](C)CC[C@]2(C(=O)Nc3ccc(Cl)c(Cl)c3)CC[C@]3(C)C(=CC(=O)[C@@H]4[C@@]5(C)C[C@@H](O)[C@H](O)[C@@](C)(CO)[C@@H]5CC[C@]43C)[C@H]12`, the pIC50 with HUVEC is less than 4.00; in assay [1] it was 4.76; with NCI-H460 it was 4.67; in the assay on HepG2 it was 4.86; in the assay with HeLa it was 4.91; in the assay on MGC-803 it was 4.86.

For `COc1ccccc1NC(=O)[C@]12CC[C@@H](C)[C@H](C)[C@H]1C1=CC(=O)[C@@H]3[C@@]4(C)C[C@@H](O)[C@H](O)[C@@](C)(CO)[C@@H]4CC[C@@]3(C)[C@]1(C)CC2`, the pIC50 was less than 4.00 with HUVEC; 4.79 in assay [1]; 4.73 with NCI-H460; 4.96 in the assay with HepG2; 4.46 with HeLa; 4.72 with MGC-803.

In the case of `Cc1cccc(NC(=O)[C@]23CC[C@@H](C)[C@H](C)[C@H]2C2=CC(=O)[C@@H]4[C@@]5(C)C[C@@H](O)[C@H](O)[C@@](C)(CO)[C@@H]5CC[C@@]4(C)[C@]2(C)CC3)c1`, the pIC50 with HUVEC was less than 4.00; in assay [1], 4.79; with NCI-H460 it was 4.66; in the assay on HepG2 it was 4.71; with HeLa it was 4.84; in the assay on MGC-803, 4.67.

As to `C[C@H]1[C@H](C)CC[C@]2(C(=O)Nc3ccc(Cl)cc3)CC[C@]3(C)C(=CC(=O)[C@@H]4[C@@]5(C)C[C@@H](O)[C@H](O)[C@@](C)(CO)[C@@H]5CC[C@]43C)[C@H]12`, the pIC50 in the assay on HUVEC is less than 4.00; in assay [1], 4.76; in the assay on NCI-H460 it was 4.89; in the assay with HepG2, 4.53; in the assay with HeLa, 4.88; with MGC-803 it was 4.65.

As to `C[C@H]1[C@H](C)CC[C@]2(C(=O)Nc3ccc(Br)c(F)c3)CC[C@]3(C)C(=CC(=O)[C@@H]4[C@@]5(C)C[C@@H](O)[C@H](O)[C@@](C)(CO)[C@@H]5CC[C@]43C)[C@H]12`, the pIC50 was less than 4.00 with HUVEC; 4.76 in assay [1]; 4.78 in the assay on NCI-H460; 4.55 with HepG2; 5.01 in the assay on HeLa; 4.80 in the assay with MGC-803.

Turning to `Cc1ccc(NC(=O)[C@]23CC[C@@H](C)[C@H](C)[C@H]2C2=CC(=O)[C@@H]4[C@@]5(C)C[C@@H](O)[C@H](O)[C@@](C)(CO)[C@@H]5CC[C@@]4(C)[C@]2(C)CC3)cc1`, the pIC50 with HUVEC was less than 4.00; in assay [1], less than 4.00; in the assay with NCI-H460, 4.52; with HepG2 it was 4.65; in the assay on HeLa it was 4.49; in the assay with MGC-803 it was 4.84.

Consider `COc1ccc(NC(=O)[C@]23CC[C@@H](C)[C@H](C)[C@H]2C2=CC(=O)[C@@H]4[C@@]5(C)C[C@@H](O)[C@H](O)[C@@](C)(CO)[C@@H]5CC[C@@]4(C)[C@]2(C)CC3)cc1`, for which the pIC50 with HUVEC is less than 4.00; in assay [1], less than 4.00; with NCI-H460, less than 4.00; in the assay on HepG2 it was 4.78; with HeLa it was less than 4.00; in the assay with MGC-803, 4.52.
